According to ChEMBL document CHEMBL5357066, “Development of Novel Membrane Disrupting Lipoguanidine Compounds Sensitizing Gram-Negative Bacteria to Antibiotics” (ACS Med Chem Lett, 2024):
Converted amounts (≈) assume the structure as drawn.

What was measured:
Pseudomonas aeruginosa [1] = experiment: Antibacterial activity against Pseudomonas aeruginosa NCTC 13437 assessed as bacterial growth inhibition incubated for overnight by microbroth dilution method; type: functional
Method in brief: (§1)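 Broth microdilution in Tryptic Soy Broth. DMSO stocks were diluted in TSB as 2-fold series. Overnight TSB cultures were back-diluted to OD 0.01 and mixed 1:1 with compound. Incubation was overnight at 37 °C. MIC was the lowest concentration without visible growth (<0.1 OD600). DMSO vehicle was checked at equivalent concentrations.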

Staphylococcus aureus [2] = experiment: Antibacterial activity against methicillin sensitive Staphylococcus aureus ATCC 9144 assessed as bacterial growth inhibition incubated for overnight by microbroth dilution method; type: functional
Method in brief: (§2)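 Microbroth dilution in Tryptic Soy Broth. DMSO stocks were diluted in TSB as 2-fold series. Overnight TSB cultures were back-diluted to OD 0.01 and mixed 1:1 with compound. Incubation was overnight at 37 °C. MIC is the lowest concentration with no visible growth (<0.1 OD600). DMSO at equivalent concentrations was checked.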

Staphylococcus aureus [3] = experiment: Antibacterial activity against methicillin resistant Staphylococcus aureus NCTC 13616 assessed as bacterial growth inhibition incubated for overnight by microbroth dilution method; type: functional; method in brief: as §2
Staphylococcus aureus [4] = experiment: Antibacterial activity against methicillin resistant Staphylococcus aureus USA 300 assessed as bacterial growth inhibition incubated for overnight by microbroth dilution method; type: functional; method in brief: as §2
Enterococcus faecalis [5] = experiment: Antibacterial activity against vancomycin resistant Enterococcus faecalis NCTC 12201 assessed as bacterial growth inhibition incubated for overnight by microbroth dilution method; type: functional; method in brief: as §2
Enterococcus faecium = experiment: Antibacterial activity against vancomycin resistant Enterococcus faecium NCTC 12204 assessed as bacterial growth inhibition incubated for overnight by microbroth dilution method; type: functional; method in brief: as §2
Acinetobacter baumannii [6] = experiment: Antibacterial activity against Acinetobacter baumannii AYE assessed as bacterial growth inhibition incubated for overnight by microbroth dilution method; type: functional; method in brief: as §1
Acinetobacter baumannii [7] = experiment: Antibacterial activity against Acinetobacter baumannii ATCC 17978 assessed as bacterial growth inhibition incubated for overnight by microbroth dilution method; type: functional; method in brief: as §1
Pseudomonas aeruginosa [8] = experiment: Antibacterial activity against Pseudomonas aeruginosa PAO1 assessed as bacterial growth inhibition incubated for overnight by microbroth dilution method; type: functional; method in brief: as §1
Escherichia coli [9] = experiment: Antibacterial activity against Escherichia coli NCTC 12923 assessed as bacterial growth inhibition incubated for overnight by microbroth dilution method; type: functional; method in brief: as §1
Klebsiella pneumoniae [10] = experiment: Synergistic antibacterial activity against Klebsiella pneumoniae NCTC 13368 assessed as rifampicin MIC at <=0.25 times MIC incubated for overnight by microbroth dilution checkerboard assay; type: functional
Method in brief: (§3)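 Checkerboard microdilution under MIC conditions (TSB, overnight, 37 °C). Two-fold series of each agent were combined on one plate before bacteria were added, and single-agent MICs were measured on the same plate. FIC = sum of combination MIC/alone MIC for each agent, taken from the most synergistic well. Three independent repeats, mean ± SD. ≤0.5 was taken as strong synergy and 0.5–<1 as weak.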

Klebsiella pneumoniae [11] = experiment: Synergistic antibacterial activity against […] Klebsiella pneumoniae M6 assessed as rifampicin MIC at <=0.25 times MIC incubated for overnight by microbroth dilution checkerboard assay; type: functional
Method in brief: (§4)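 Checkerboard run under the MIC conditions (TSB, overnight, 37 °C). Antibiotic and lipoguanidine 2-fold series were combined on one plate before bacteria were added. Growth/no-growth was scored as for the MIC (<0.1 OD600). Single-agent MICs were measured on the same plates. Three independent repeats were done.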

Acinetobacter baumannii [12] = experiment: Synergistic antibacterial activity against Acinetobacter baumannii AYE assessed as rifampicin MIC at <=0.25 times MIC incubated for overnight by microbroth dilution checkerboard assay; type: functional; method in brief: as §3
Acinetobacter baumannii [13] = experiment: Synergistic antibacterial activity against Acinetobacter baumannii ATCC 17978 assessed as rifampicin MIC at <=0.25 times MIC incubated for overnight by microbroth dilution checkerboard assay; type: functional; method in brief: as §3
Pseudomonas aeruginosa [14] = experiment: Synergistic antibacterial activity against Pseudomonas aeruginosa PAO1 assessed as rifampicin MIC at <=0.25 times MIC incubated for overnight by microbroth dilution checkerboard assay; type: functional
Method in brief: (§5)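 Checkerboard microdilution in Tryptic Soy Broth, run like the MIC assay. Overnight TSB cultures were back-diluted to OD 0.01 and added 1:1 to the combined two-fold series of both agents, then incubated overnight at 37 °C. Growth/no-growth was called at <0.1 OD600. MICs alone were read on the same plates. FIC index came from the most synergistic well; three independent repeats, mean ± SD.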

Pseudomonas aeruginosa [15] = experiment: Synergistic antibacterial activity against Pseudomonas aeruginosa NCTC 13437 assessed as rifampicin MIC at <=0.25 times MIC incubated for overnight by microbroth dilution checkerboard assay; type: functional; method in brief: as §5
Erythrocyte = experiment: Hemolytic activity in human Red blood cells at 512 microg/ml measured after 1 hrs by absorbance based assay; type: toxicity, cell-based; details: dose 512 µg/ml
Method in brief: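 Titrations in PBS were incubated with freshly collected human red blood cells for 1 h at 37 °C. Controls were 0.1% Triton-X-100 (full lysis) and PBS alone (no lysis). After centrifugation, supernatant OD550 was read. % haemolysis = (AP−AB)/(AC−AB)×100. Data are means and standard error of three biological replicates.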

Staphylococcus aureus [16] = experiment: Antibacterial activity against methicillin sensitive Staphylococcus aureus 1199B assessed as bacterial growth inhibition incubated for overnight by microbroth dilution method; type: functional; method in brief: as §2
Klebsiella pneumoniae [17] = experiment: Synergistic antibacterial activity against Klebsiella pneumoniae NCTC 13368 assessed as fold change in rifampicin MIC at <=0.25 times MIC incubated for overnight by microbroth dilution checkerboard assay relative to rifampicin alone; type: functional; method in brief: as §4
Acinetobacter baumannii [18] = experiment: Synergistic antibacterial activity against Acinetobacter baumannii AYE assessed as fold change in rifampicin MIC at <=0.25 times MIC incubated for overnight by microbroth dilution checkerboard assay relative to rifampicin alone; type: functional; method in brief: as §3
Acinetobacter baumannii [19] = experiment: Synergistic antibacterial activity against Acinetobacter baumannii ATCC 17978 assessed as fold change in rifampicin MIC at <=0.25 times MIC incubated for overnight by microbroth dilution checkerboard assay relative to rifampicin alone; type: functional; method in brief: as §3
Pseudomonas aeruginosa [20] = experiment: Synergistic antibacterial activity against Pseudomonas aeruginosa PAO1 assessed as fold change in rifampicin MIC at <=0.25 times MIC incubated for overnight by microbroth dilution checkerboard assay relative to rifampicin alone; type: functional; method in brief: as §5
Pseudomonas aeruginosa [21] = experiment: Synergistic antibacterial activity against Pseudomonas aeruginosa NCTC 13437 assessed as fold change in rifampicin MIC at <=0.25 times MIC incubated for overnight by microbroth dilution checkerboard assay relative to rifampicin alone; type: functional; method in brief: as §5
Klebsiella pneumoniae [22] = experiment: Antibacterial activity against Klebsiella pneumoniae M6 assessed as bacterial growth inhibition incubated for overnight by microbroth dilution method
Klebsiella pneumoniae [23] = experiment: Antibacterial activity against ESBL Klebsiella pneumoniae NCTC 13368 assessed as bacterial growth inhibition incubated for overnight by microbroth dilution method
Enterococcus faecalis [24] = experiment: Antibacterial activity against vancomycin sensitive Enterococcus faecalis NCTC 775 assessed as bacterial growth inhibition incubated for overnight by microbroth dilution method
Escherichia coli [25] = experiment: Synergistic antibacterial activity against Escherichia coli NCTC 12923 assessed as rifampicin MIC at <=0.25 times MIC incubated for overnight by microbroth dilution checkerboard assay; type: functional; method in brief: as §3
Klebsiella pneumoniae [26] = experiment: Synergistic antibacterial activity against Klebsiella pneumoniae NCTC 13368 assessed as bacterial growth inhibition incubated for overnight in presence of PBMN by microbroth dilution method relative to control; type: functional
Method in brief: (§6)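 Adapted broth microdilution in TSB. The test compound was in a 2-fold dilution series, with PMBN added at a fixed 30 µg/mL. Bacteria at OD 0.02 were added, and plates were incubated overnight at 37 °C. Growth/no growth was read as for the MIC (<0.1 OD600).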

Klebsiella pneumoniae [27] = experiment: Synergistic antibacterial activity against Klebsiella pneumoniae M6 assessed as bacterial growth inhibition incubated for overnight in presence of PBMN by microbroth dilution method relative to control; type: functional; method in brief: as §6
Acinetobacter baumannii [28] = experiment: Synergistic antibacterial activity against Acinetobacter baumannii AYE assessed as bacterial growth inhibition incubated for overnight in presence of PBMN by microbroth dilution method relative to control; type: functional; method in brief: as §6
Acinetobacter baumannii [29] = experiment: Synergistic antibacterial activity against Acinetobacter baumannii ATCC 17978 assessed as bacterial growth inhibition incubated for overnight in presence of PBMN by microbroth dilution method relative to control; type: functional; method in brief: as §6
Pseudomonas aeruginosa [30] = experiment: Synergistic antibacterial activity against Pseudomonas aeruginosa PAO1 assessed as bacterial growth inhibition incubated for overnight in presence of […] by microbroth dilution method relative to control; type: functional
Method in brief: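 Fixed-concentration combination MIC in TSB. The first agent was set in a two-fold dilution series (100 µL/well), then 50 µL/well of the second agent at a fixed concentration was added; PMBN was fixed at 30 µg/mL. Bacteria at OD 0.02 (50 µL) went into 150 µL of compounds, overnight at 37 °C. MIC was the lowest concentration without visible growth (<0.1 OD600).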

Pseudomonas aeruginosa [31] = experiment: Synergistic antibacterial activity against Pseudomonas aeruginosa NCTC 13437 assessed as bacterial growth inhibition incubated for overnight in presence of PBMN by microbroth dilution method relative to control; type: functional; method in brief: as §6
Escherichia coli [32] = experiment: Synergistic antibacterial activity against Escherichia coli NCTC 12923 assessed as bacterial growth inhibition incubated for overnight in presence of PBMN by microbroth dilution method relative to control; type: functional; method in brief: as §6
Escherichia coli [33] = experiment: Synergistic antibacterial activity against Escherichia coli NCTC 12923 assessed as fold change in rifampicin MIC at <=0.25 times MIC incubated for overnight by microbroth dilution checkerboard assay relative to rifampicin alone; type: functional; method in brief: as §3

Structure (SMILES) | MIC (Pseudomonas aeruginosa [1]) | MIC (Staphylococcus aureus [2]) | MIC (Staphylococcus aureus [3]) | MIC (Staphylococcus aureus [4]) | MIC (Enterococcus faecalis [5]) | MIC (Enterococcus faecium) | MIC (Acinetobacter baumannii [6]) | MIC (Acinetobacter baumannii [7]) | MIC (Pseudomonas aeruginosa [8]) | MIC (Escherichia coli [9]) | MIC (Klebsiella pneumoniae [10]) | MIC (Klebsiella pneumoniae [11]) | MIC (Acinetobacter baumannii [12]) | MIC (Acinetobacter baumannii [13]) | MIC (Pseudomonas aeruginosa [14]) | MIC (Pseudomonas aeruginosa [15]) | MIC (Staphylococcus aureus [16]) | fold change (FC) (Klebsiella pneumoniae [17]) | fold change (FC) (Acinetobacter baumannii [18]) | fold change (FC) (Acinetobacter baumannii [19]) | further results
CCCCCCCCCCCCCCCCNC(=N)NCCCCN | > 128 µg/mL | 2 µg/mL (≈ 5.64 µM) | 2 µg/mL (≈ 5.64 µM) | 2 µg/mL (≈ 5.64 µM) | 2 µg/mL (≈ 5.64 µM) | 2 µg/mL (≈ 5.64 µM) | 32 µg/mL (≈ 90.2 µM) | 4 µg/mL (≈ 11.3 µM) | > 128 µg/mL | 32 µg/mL (≈ 90.2 µM) | 2 µg/mL | 0.25 µg/mL | ≤ 0.125 µg/mL | 0.25 µg/mL | 2 µg/mL | 16 µg/mL | 4 µg/mL (≈ 11.3 µM) | >=4 | >=4 | >=4 | Activity (Erythrocyte): Toxic; fold change (FC) (Pseudomonas aeruginosa [20]): >=4; fold change (FC) (Pseudomonas aeruginosa [21]): 0; MIC (Klebsiella pneumoniae [22]): 8 µg/mL (≈ 22.6 µM); MIC (Klebsiella pneumoniae [23]): > 128 µg/mL; MIC (Enterococcus faecalis [24]): 2 µg/mL (≈ 5.64 µM)
CCCCC/C=C\C/C=C\CCCCCCCCNC(=N)NCCCCCCCCNC(=N)N | > 128 µg/mL | 2 µg/mL (≈ 4.19 µM) | 4 µg/mL (≈ 8.39 µM) | 2 µg/mL (≈ 4.19 µM) | 4 µg/mL (≈ 8.39 µM) | 2 µg/mL (≈ 4.19 µM) | 16 µg/mL (≈ 33.6 µM) | 4 µg/mL (≈ 8.39 µM) | > 128 µg/mL | 8 µg/mL (≈ 16.8 µM) | 8 µg/mL | 0.5 µg/mL | 1 µg/mL | 1 µg/mL | 16 µg/mL | 16 µg/mL | 2 µg/mL (≈ 4.19 µM) | >=4 | >=4 | >=4 | MIC (Escherichia coli [25]): 8 µg/mL; inhibition (INH) (Klebsiella pneumoniae [26]): <20%; inhibition (INH) (Klebsiella pneumoniae [27]): <20%; inhibition (INH) (Acinetobacter baumannii [28]): <20%; inhibition (INH) (Acinetobacter baumannii [29]): <20%; inhibition (INH) (Pseudomonas aeruginosa [30]): <20%; inhibition (INH) (Pseudomonas aeruginosa [31]): <20%; inhibition (INH) (Escherichia coli [32]): <20%; fold change (FC) (Pseudomonas aeruginosa [20]): 0; fold change (FC) (Pseudomonas aeruginosa [21]): 0; fold change (FC) (Escherichia coli [33]): 0; MIC (Klebsiella pneumoniae [22]): 16 µg/mL (≈ 33.6 µM); MIC (Klebsiella pneumoniae [23]): 32 µg/mL (≈ 67.1 µM); MIC (Enterococcus faecalis [24]): 4 µg/mL (≈ 8.39 µM)
